Test results as given in ChEMBL document CHEMBL4219177, “Synthesis and evaluation of the antibacterial activities of aryl substituted dihydrotriazine derivatives” (Bioorg Med Chem Lett, 2018).
≈ marks a conversion by molar mass, not a printed value.

How the values were obtained:
[1] = tested on: Streptococcus mutans; test: Antibacterial activity against Streptococcus mutans 3289 after 24 hrs by two-fold serial dilution method; assay type: functional; conditions: Streptococcus mutans, 3289, 24 h
[2] = tested on: Staphylococcus aureus; test: Antibacterial activity against quinolone-resistant Staphylococcus aureus isolate CCARM 3505 after 24 hrs by two-fold serial dilution method; assay type: functional; conditions: isolate CCARM 3505, 24 h
How it was run: (§1)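 Broth microdilution MIC. Bacteria were grown to mid-log phase in Mueller-Hinton broth, diluted 1000-fold, and inoculated at 10^5 CFU/mL. Compounds in DMSO (final ≤0.05%) were tested as two-fold serial dilutions from 64 to 0.25. Plates were incubated 24 h at 37 °C and growth read as absorbance at 650 nm. MIC = concentration completely inhibiting growth. Experiments were run three times.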

[3] = tested on: Candida albicans; test: Antifungal activity against Candida albicans 7535 after 24 hrs by two-fold serial dilution method; assay type: functional; conditions: Candida albicans, 7535, 24 h
[4] = tested on: Staphylococcus aureus; test: Antibacterial activity against Staphylococcus aureus 4220 after 24 hrs by two-fold serial dilution method; assay type: functional; conditions: RN4220, 24 h; how it was run: as §1
[5] = tested on: Salmonella typhimurium; test: Antibacterial activity against Salmonella typhimurium 2421 after 24 hrs by two-fold serial dilution method; assay type: functional, Salmonella enterica subsp. enterica serovar Typhimurium; conditions: Salmonella enterica, 2421, 24 h
How it was run: (§2)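 Bacteria grown to mid-log phase in Mueller-Hinton broth, diluted 1000-fold, and inoculated at 10^5 CFU/mL. Compounds were dissolved in DMSO (final ≤0.05%) and two-fold serially diluted. MIC was the lowest concentration giving complete growth inhibition after 24 h at 37 °C, with growth read as absorbance at 650 nm. Each experiment was run three times.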

[6] = tested on: Escherichia coli; test: Antibacterial activity against Escherichia coli 1924 after 24 hrs by two-fold serial dilution method; assay type: functional; conditions: Escherichia coli, 1924, 24 h; how it was run: as §2
[7] = tested on: Pseudomonas aeruginosa; test: Antibacterial activity against Pseudomonas aeruginosa 2742 after 24 hrs by two-fold serial dilution method; assay type: functional; conditions: Pseudomonas aeruginosa, 2742, 24 h; how it was run: as §2
[8] = tested on: Staphylococcus aureus; test: Antibacterial activity against methicillin-resistant Staphylococcus aureus isolate CCARM 3167 after 24 hrs by two-fold serial dilution method; assay type: functional; conditions: isolate CCARM 3167, 24 h
[9] = tested on: L02; test: Cytotoxicity against human L02 cells assessed as growth inhibition after 24 hrs by MTT assay; assay type: cell-based; conditions: L02, 24 h

| Compound | MIC [1] | MIC [2] | MIC [3] | MIC [4] | MIC [5] | MIC [6] | MIC [7] | MIC [8] | IC50 [9] |
| --- | --- | --- | --- | --- | --- | --- | --- | --- | --- |
| CN(C)C1=NC(c2ccc(OCC(=O)c3ccccc3)cc2)N=C(N)N1 (stereo not drawn) | > 64 µg/mL | > 64 µg/mL | > 64 µg/mL | > 64 µg/mL | > 64 µg/mL | > 64 µg/mL | > 64 µg/mL | > 64 µg/mL | – |
| Cc1ccc(C(=O)/C=C/c2ccc(C3N=C(N)NC(N(C)C)=N3)cc2)c(C)c1 (stereo not drawn) | 32 µg/mL (≈ 85.2 µM) | 32 µg/mL (≈ 85.2 µM) | 32 µg/mL (≈ 85.2 µM) | 32 µg/mL | > 64 µg/mL | 32 µg/mL (≈ 85.2 µM) | > 64 µg/mL | 32 µg/mL | – |
| CN(C)C1=NC(c2ccc(OCC(=O)c3ccc(Br)cc3)cc2)N=C(N)N1 (stereo not drawn) | 32 µg/mL (≈ 74.4 µM) | 64 µg/mL (≈ 149 µM) | 32 µg/mL (≈ 74.4 µM) | 32 µg/mL | > 64 µg/mL | 64 µg/mL (≈ 149 µM) | > 64 µg/mL | 32 µg/mL | – |
| COc1cccc(C(=O)/C=C/c2ccc(C3N=C(N)NC(N(C)C)=N3)cc2)c1 (stereo not drawn) | 16 µg/mL (≈ 42.4 µM) | 16 µg/mL (≈ 42.4 µM) | 16 µg/mL (≈ 42.4 µM) | 32 µg/mL | > 64 µg/mL | 16 µg/mL (≈ 42.4 µM) | > 64 µg/mL | 16 µg/mL | – |
| CN(C)C1=NC(c2ccc3cc(OCc4cccc(Cl)c4)ccc3c2)N=C(N)N1 (stereo not drawn) | 2 µg/mL (≈ 4.9 µM) | 1 µg/mL (≈ 2.45 µM) | 1 µg/mL (≈ 2.45 µM) | 2 µg/mL | 64 µg/mL (≈ 157 µM) | 1 µg/mL (≈ 2.45 µM) | 64 µg/mL (≈ 157 µM) | 1 µg/mL | – |
| CN(C)C1=NC(c2ccc(OCc3ccc(F)cc3)cc2)N=C(N)N1 (stereo not drawn) | 64 µg/mL (≈ 187 µM) | 64 µg/mL (≈ 187 µM) | 64 µg/mL (≈ 187 µM) | 64 µg/mL | > 64 µg/mL | 64 µg/mL (≈ 187 µM) | > 64 µg/mL | 32 µg/mL | – |
| CN(C)C1=NC(c2ccc3cc(OCC(=O)c4ccc(Br)cc4)ccc3c2)N=C(N)N1 (stereo not drawn) | 8 µg/mL (≈ 16.7 µM) | 4 µg/mL (≈ 8.33 µM) | 16 µg/mL (≈ 33.3 µM) | 16.7 µM | 64 µg/mL (≈ 133 µM) | 8 µg/mL (≈ 16.7 µM) | 64 µg/mL (≈ 133 µM) | 8.35 µM | 58.7 µM |
| Cc1ccc(COc2ccc3cc(C4N=C(N)NC(N(C)C)=N4)ccc3c2)cc1 (stereo not drawn) | 2 µg/mL (≈ 5.16 µM) | 2 µg/mL (≈ 5.16 µM) | 4 µg/mL (≈ 10.3 µM) | 2 µg/mL | 64 µg/mL (≈ 165 µM) | 2 µg/mL (≈ 5.16 µM) | 64 µg/mL (≈ 165 µM) | 2 µg/mL | – |
| CN(C)C1=NC(c2ccc(/C=C/C(=O)c3ccc(Br)cc3)cc2)N=C(N)N1 (stereo not drawn) | 16 µg/mL (≈ 37.5 µM) | 8 µg/mL (≈ 18.8 µM) | 16 µg/mL (≈ 37.5 µM) | 16 µg/mL | > 64 µg/mL | 16 µg/mL (≈ 37.5 µM) | > 64 µg/mL | 8 µg/mL | – |
| CN(C)C1=NC(c2ccc3cc(OCc4ccccc4)ccc3c2)N=C(N)N1 (stereo not drawn) | 8 µg/mL (≈ 21.4 µM) | 8 µg/mL (≈ 21.4 µM) | 8 µg/mL (≈ 21.4 µM) | 16 µg/mL | > 64 µg/mL | 8 µg/mL (≈ 21.4 µM) | > 64 µg/mL | 8 µg/mL | – |
| CN(C)C1=NC(c2ccc(/C=C/C(=O)c3ccccc3)cc2)N=C(N)N1 (stereo not drawn) | 32 µg/mL (≈ 92.1 µM) | 32 µg/mL (≈ 92.1 µM) | 32 µg/mL (≈ 92.1 µM) | 32 µg/mL | > 64 µg/mL | 64 µg/mL (≈ 184 µM) | > 64 µg/mL | 32 µg/mL | – |
| OC(Cn1cncn1)(Cn1cncn1)c1ccc(F)cc1F [FLUCONAZOLE] | 1 µg/mL (≈ 3.27 µM) | – | – | – | – | – | – | – | – |
| CN(C)C1=NC(c2ccc(/C=C/C(=O)c3ccccc3Br)cc2)N=C(N)N1 (stereo not drawn) | 16 µg/mL (≈ 37.5 µM) | 32 µg/mL (≈ 75.1 µM) | 32 µg/mL (≈ 75.1 µM) | 64 µg/mL | > 64 µg/mL | 64 µg/mL (≈ 150 µM) | > 64 µg/mL | 32 µg/mL | – |
| CN(C)C1=NC(c2ccc(/C=C/C(=O)c3ccc(F)cc3)cc2)N=C(N)N1 (stereo not drawn) | 16 µg/mL (≈ 43.8 µM) | 32 µg/mL (≈ 87.6 µM) | 32 µg/mL (≈ 87.6 µM) | 32 µg/mL | > 64 µg/mL | 32 µg/mL (≈ 87.6 µM) | > 64 µg/mL | 32 µg/mL | – |
| Cc1ccc(C(=O)/C=C/c2ccc(C3N=C(N)NC(N(C)C)=N3)cc2)cc1 (stereo not drawn) | 16 µg/mL (≈ 44.3 µM) | 16 µg/mL (≈ 44.3 µM) | 16 µg/mL (≈ 44.3 µM) | 32 µg/mL | > 64 µg/mL | 32 µg/mL (≈ 88.5 µM) | > 64 µg/mL | 16 µg/mL | – |
| COc1c(N2CCNC(C)C2)c(F)cc2c(=O)c(C(=O)O)cn(C3CC3)c12 (stereo not drawn) [GATIFLOXACIN] | 0.25 µg/mL (≈ 0.666 µM) | 8 µg/mL (≈ 21.3 µM) | 0.5 µg/mL (≈ 1.33 µM) | 0.25 µg/mL | – | 2 µg/mL (≈ 5.33 µM) | 1 µg/mL (≈ 2.66 µM) | 2 µg/mL | – |
| COc1c(N2C[C@@H]3CCCN[C@@H]3C2)c(F)cc2c(=O)c(C(=O)O)cn(C3CC3)c12 [MOXIFLOXACIN] | – | 1 µg/mL (≈ 2.49 µM) | – | 4 µg/mL | – | – | 0.5 µg/mL (≈ 1.25 µM) | – | – |
| CN(C)C1=NC(c2ccc3cc(OCc4ccccc4Cl)ccc3c2)N=C(N)N1 (stereo not drawn) | 2 µg/mL (≈ 4.9 µM) | 1 µg/mL (≈ 2.45 µM) | 1 µg/mL (≈ 2.45 µM) | 2 µg/mL | 64 µg/mL (≈ 157 µM) | 1 µg/mL (≈ 2.45 µM) | 64 µg/mL (≈ 157 µM) | 1 µg/mL | – |
| CN(C)C1=NC(c2ccc3cc(OCC(=O)c4ccccc4)ccc3c2)N=C(N)N1 (stereo not drawn) | 64 µg/mL (≈ 159 µM) | 32 µg/mL (≈ 79.7 µM) | 32 µg/mL (≈ 79.7 µM) | 32 µg/mL | > 64 µg/mL | 64 µg/mL (≈ 159 µM) | > 64 µg/mL | 32 µg/mL | – |
| Cc1ccc(COc2ccc(C3N=C(N)NC(N(C)C)=N3)cc2)cc1 (stereo not drawn) | 16 µg/mL (≈ 47.4 µM) | 32 µg/mL (≈ 94.8 µM) | 16 µg/mL (≈ 47.4 µM) | 32 µg/mL | > 64 µg/mL | 16 µg/mL (≈ 47.4 µM) | > 64 µg/mL | 32 µg/mL | – |
| CN(C)C1=NC(c2ccc3cc(OCc4ccc(Cl)cc4)ccc3c2)N=C(N)N1 (stereo not drawn) | 1 µg/mL (≈ 2.45 µM) | 1 µg/mL (≈ 2.45 µM) | 1 µg/mL (≈ 2.45 µM) | 1 µg/mL | 64 µg/mL (≈ 157 µM) | 1 µg/mL (≈ 2.45 µM) | 64 µg/mL (≈ 157 µM) | 1 µg/mL | – |
| COc1ccccc1C(=O)/C=C/c1ccc(C2N=C(N)NC(N(C)C)=N2)cc1 (stereo not drawn) | 64 µg/mL (≈ 170 µM) | 64 µg/mL (≈ 170 µM) | 32 µg/mL (≈ 84.8 µM) | 64 µg/mL | > 64 µg/mL | 64 µg/mL (≈ 170 µM) | > 64 µg/mL | 64 µg/mL | – |
| CN(C)C1=NC(c2ccc3cc(OCc4ccc(Br)cc4)ccc3c2)N=C(N)N1 (stereo not drawn) | 1 µg/mL (≈ 2.21 µM) | 1 µg/mL (≈ 2.21 µM) | 1 µg/mL (≈ 2.21 µM) | 1 µg/mL | 64 µg/mL (≈ 141 µM) | 1 µg/mL (≈ 2.21 µM) | 64 µg/mL (≈ 141 µM) | 1 µg/mL | – |
| CN(C)C1=NC(c2ccc(OCc3ccccc3)cc2)N=C(N)N1 (stereo not drawn) | 32 µg/mL (≈ 98.9 µM) | 32 µg/mL (≈ 98.9 µM) | 32 µg/mL (≈ 98.9 µM) | 64 µg/mL | > 64 µg/mL | 32 µg/mL (≈ 98.9 µM) | > 64 µg/mL | 32 µg/mL | – |
| CN(C)C1=NC(c2ccc3cc(OCc4ccccc4F)ccc3c2)N=C(N)N1 (stereo not drawn) | 4 µg/mL (≈ 10.2 µM) | 4 µg/mL (≈ 10.2 µM) | 4 µg/mL (≈ 10.2 µM) | 2 µg/mL | 64 µg/mL (≈ 163 µM) | 4 µg/mL (≈ 10.2 µM) | 64 µg/mL (≈ 163 µM) | 2 µg/mL | – |
